Test results published in ChEMBL document CHEMBL1141259, “Cytotoxic ent-kauranoids from the medicinal plant Isodon xerophilus” (J Nat Prod, 2007).

Columns and labels:
Type in all cases: functional, cell-based
K562 = assay: Cytotoxicity against human K562 cells after 48 hrs; details: K562, 48 h
Procedure, shortened: (§1)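 Human lines obtained from Shanghai Cell Bank and kept in RPMI1640 with hormone-free 15% heat-inactivated FBS, 2 mM glutamine, 100 U/mL penicillin G and 100 µg/mL streptomycin. Seeded in 96-well plates at 5 × 10^4 cells/mL (K562) or 4 × 10^4 cells/mL (MKN45, HepG2). Exposed to compounds for 48 h, then viability was read by CCK-8 at 450 and 650 nm. IC50 is from triplicate experiments.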

MKN-45 = assay: Cytotoxicity against human MKN45 cells after 48 hrs; details: MKN-45, 48 h; procedure, shortened: as §1
HepG2 = assay: Cytotoxicity against human HepG2 cells after 48 hrs; details: HepG2, 48 h; procedure, shortened: as §1

SMILES	IC50 (K562) [µM]	IC50 (MKN-45) [µM]	IC50 (HepG2) [µM]
C=C1C(=O)[C@]23[C@H](O)[C@H]1CC[C@H]2[C@]12[C@H](O)CCC(C)(C)[C@H]1[C@H](O)[C@]3(O)O[C@@H]2O [HEBEIRUBESCENSINS G]	5.3	> 10	> 10
C=C1C(=O)[C@]23[C@H](O)[C@H]1CC[C@H]2[C@@]12C(O)O[C@@]3(O)[C@@H](O)[C@@H]1C(C)(C)CC[C@H]2O (stereo not given in full) [HEBEIRUBESCENSINS H]	5.3	> 10	> 10
C=C1C(=O)[C@]23[C@H](O)[C@H]1CC[C@H]2[C@]12CCC[C@@](C)(COC(C)=O)[C@H]1[C@H](O)[C@]3(O)OC2 [LONGIKAURIN B]	1.6	0.49	1.2
C=C1C(=O)[C@]23C[C@H]1C[C@@H](O)[C@H]2[C@]12CCC[C@@](C)(COC(C)=O)[C@H]1[C@H](O)[C@]3(O)OC2 [LONGIKAURIN D]	0.56	0.34	0.56
C=C1C(=O)[C@@]23[C@@H]4O[C@H]5O[C@@]2(O)[C@@H](O)[C@@H]2C(C)(C)CCC[C@]52[C@@H]3[C@@H](O)C[C@@H]14 [MACROCALIN B]	> 10	> 10	> 10
C=C1C(=O)[C@]23C[C@H]1CC[C@H]2[C@@]12CO[C@@]3(O)[C@@H](O)[C@@H]1[C@](C)(COC(C)=O)[C@@H](O)C[C@H]2O [MAOECRYSTAL I]	> 10	1.3	> 10
C=C1C(=O)[C@]23[C@H](O)[C@H]1C[C@H](O)[C@H]2[C@]12CCCC(C)(C)[C@H]1C(=O)[C@]3(O)[C@H]2O [PHYLLOSTACHYSIN A]	6.6	3	
C=C1C(=O)[C@@]23[C@@H]4OC5O[C@@]2(O)[C@@H](O)[C@@H]2C(C)(C)CC[C@@H](O)[C@]52[C@@H]3CC[C@@H]14 [PONICIDIN]	1.3	> 10	0.96
C=C1[C@@H](OC(C)=O)[C@]23[C@H](O)[C@H]1CC[C@H]2[C@]12CCCC(C)(C)[C@H]1[C@H](OC(C)=O)[C@]3(O)OC2 [RABDOTERNIN C]	> 10	> 10	> 10
C=C1[C@@H](O)[C@]23[C@H](O)[C@H]1C[C@H](O)[C@H]2[C@]12CCCC(C)(C)[C@H]1[C@H](OC(C)=O)[C@]3(O)OC2 [RABDOTERNIN D]	> 10	> 10	> 10
C=C1C(=O)[C@]23[C@H](O)[C@H]1CC[C@H]2[C@@]12C(OC)O[C@@]3(O)[C@@H](O)[C@@H]1C(C)(C)CC[C@H]2O (stereo not given in full) [RABDOTERNIN E]	2.4	> 10	> 10
C=C1C(=O)[C@]23[C@H](O)[C@H]1C[C@H](O)[C@H]2[C@]12CCCC(C)(C)[C@H]1[C@H](O)[C@]3(O)OC2 [ROSTHORIN A]	0.33	5.4	6.4
C=C1C(=O)[C@]23C[C@H]1C[C@@H](O)[C@@H]2[C@@]1(CCC[C@@](C)(COC(C)=O)[C@H]1C=O)COC3=O [TRICHORABDAL B]	> 10	> 10	> 10
C=C1C(=O)[C@@]23[C@@H]4O[C@H]5O[C@@]2(O)[C@@H](O)[C@@H]2C(C)(C)CCC[C@]52[C@@H]3[C@@H](OC(C)=O)C[C@@H]14 [XEROPHILUSIN A]	1.6	> 10	> 10
C=C1C(=O)[C@@]23[C@@H]4O[C@H]5O[C@@]2(O)[C@@H](O)[C@@H]2C(C)(C)CCC[C@]52[C@@H]3CC[C@@H]14 [XEROPHILUSIN B]	4.1	0.4	3.9
C=C1C(=O)[C@]23[C@H](O)[C@H]1CC[C@H]2[C@@]12CCC[C@@]4(C)CO[C@H]1O[C@@]3(O)[C@@H](O)[C@H]42 [XEROPHILUSIN D]	9	3.9	4.2

SMILES	IC50 (K562) [µM]	IC50 (MKN-45) [µM]	IC50 (HepG2) [µM]
C=C1C(=O)[C@]23[C@H](O)[C@H]1C[C@H](OC(C)=O)[C@H]2[C@]12CCCC(C)(C)[C@H]1C(=O)[C@]3(O)[C@H]2O [XEROPHILUSIN F]	4.3	> 10	4.9
C=C1C(=O)[C@]23C[C@H]1CC[C@H]2[C@@]12CO[C@@]3(O)[C@@H](O)[C@@H]1[C@](C)(COC(C)=O)CC[C@H]2O [XEROPHILUSIN H]	> 10	> 10	> 10
C=C1C(=O)[C@@]23C(=O)[C@@H](O)[C@@H]4C(C)(C)CCC[C@@]4(C=O)[C@@H]2[C@@H](O)C[C@@H]1[C@H]3O [XEROPHILUSIN II]	1	> 10	4.5
C=C1C(=O)[C@]23[C@H](O)[C@H]1CC[C@H]2[C@]12CCC[C@@](C)(CO)[C@H]1[C@H](O)[C@]3(O)OC2 [XEROPHILUSIN IV]	> 10	> 10	> 10
C=C1C(=O)[C@]23C[C@H]1CC[C@H]2[C@@]12CO[C@@]3(O)[C@@H](O)[C@@H]1C(C)(C)CC[C@H]2O [XEROPHILUSIN I]	7.6	6.2	4
C=C1C(=O)[C@]23[C@H](O)[C@H]1C[C@H](OC(C)=O)[C@H]2[C@]12CCCC(C)(C)[C@H]1[C@H](O)[C@]3(O)OC2 [XEROPHILUSIN K]	1.4	5.6	2.2
C=C1C(=O)[C@]23[C@H](O)[C@H]1CC[C@H]2[C@]12CCCC(C)(C)[C@H]1[C@H](O)[C@]3(O)OC2=O [XEROPHILUSIN N]	1.2	4.8	> 10
C=C1C(=O)[C@]23[C@H](O)[C@H]1C[C@H](O)[C@H]2[C@@]12CO[C@@]3(O)[C@@H](O)[C@@H]1[C@](C)(COC(C)=O)CC[C@H]2O [XEROPHILUSIN VI]	> 10	> 10	> 10
C=C1[C@@H](O)[C@]23[C@H](O)[C@H]1CC[C@H]2[C@@]12CO[C@@]3(O)[C@@H](O)[C@@H]1[C@](C)(CO)CC[C@H]2O [XEROPHILUSIN V]	> 10	> 10	> 10
COC[C@@H]1C(=O)[C@]23[C@H](O)[C@H]1C[C@H](OC(C)=O)[C@H]2[C@]12CCCC(C)(C)[C@H]1[C@H](O)[C@]3(O)OC2 [XEROPHILUSIN X1]	1.5	3.9	1.9
C=C1C(=O)[C@]23[C@H](O)[C@H]1C[C@H](OC(C)=O)[C@H]2[C@]12CCCC(C)(C)[C@H]1[C@H](O)[C@]3(O)O[C@@H]2OC [XEROPHILUSIN XII]	3.6	2.1	4.9
C=C1C(=O)[C@]23[C@H](O)[C@H]1C[C@H](O)[C@H]2[C@]12CCCC(C)(C)[C@H]1[C@H](O)[C@]3(O)O[C@@H]2OC [XEROPHILUSIN XI]	> 10	> 10	> 10
C=C1[C@@H]2C[C@H](OC(C)=O)[C@H]3[C@]45CCCC(C)(C)[C@H]4[C@H](OC(C)=O)[C@](O)(OC5)[C@]3([C@@H]2O)[C@H]1O [XEROPHILUSIN X]	> 10	> 10	> 10
C=C1C(=O)[C@]23[C@H](O)[C@H]1C[C@H](O)[C@H]2[C@]1(C=O)CCCC(C)(C)[C@H]1C(=O)[C@@H]3O [XEROPHILUSINE I]	0.04	2.8	0.19
CC(=O)O[C@H]1C[C@H]2C3=C(O[C@]4(CC3)C(=O)[C@@]35[C@@H]6O[C@H]7O[C@@]3(O)[C@@H](O)[C@@H]3C(C)(C)CCC[C@@]73[C@@H]5[C@@H](OC(C)=O)C[C@H]64)[C@@]34[C@@H]2O[C@H]2O[C@@]3(O)[C@@H](O)[C@@H]3C(C)(C)CCC[C@]23[C@H]14 [enanderinanin J]	> 10	> 10	> 10
C=C1C(=O)[C@]23[C@H](O)[C@H]1CC[C@H]2[C@@]12CO[C@@]3(O)[C@@H](O)[C@@H]1[C@](C)(COC(C)=O)CC[C@H]2O [xerophilusin G]	> 10	> 10	> 10
